# Source: ChEMBL document CHEMBL4033789, “Discovery of a New Four-Leaf Clover-Like Ligand as a Potent c-MYC Transcription Inhibitor Specifically Targeting the Promoter G-Quadruplex” (J Med Chem, 2018)
# pIC50: −log10 of the molar value. Active and inactive are the calls of the source. The rule behind the calls is not given here.
# Assays:
# [1] = test system: SiHa; assay: Antitumor activity against human SiHa cells xenografted in nude BALB/c mouse assessed as tumor growth inhibition at 1 mg/kg, ip administered every other day for 24 days; format: functional, organism-based
# How it was run: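 BALB/c nude mice (5 weeks old) given 1×10^7 SiHa cells subcutaneously in right flank; at ~50 mm3 tumor volume, randomized (10 per group) and dosed intraperitoneally every other day for 24 days; controls got equal-volume saline. Caliper volume as 1/2 × length × width2; tumors weighed at end; inhibition rate = (1 − mean treated tumor weight/mean control tumor weight) × 100%.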
# [2] = test system: Mus musculus; assay: Toxicity in nude BALB/c mouse xenografted with human SiHa cells assessed as body weight reduction at 1 mg/kg, ip administered every other day for 24 days; format: organism-based; details: in vivo, 576 h
# How it was run: (§1)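 BALB/c nude mice, 5 weeks old, implanted subcutaneously in right flank with 1×10^7 SiHa cells; at ~50 mm3 tumor, 10 per group dosed ip every other day for 24 days, saline control; body weight measured daily, viscera weighed at sacrifice; mean ± SEM, Student's t test versus saline.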
# [3] = test system: Mus musculus; assay: Toxicity in nude BALB/c mouse xenografted with human SiHa cells assessed as viscera weight reduction at 1 mg/kg, ip administered every other day for 24 days; format: organism-based; details: in vivo, 576 h; how it was run: as §1
# [4] = test system: Mus musculus; assay: In vivo stabilization of c-Myc G-quadruplex DNA in human SiHa cells xenografted in nude BALB/c mouse assessed as decrease in c-Myc expression at 1 mg/kg, ip administered every other day for 24 days by immunohistochemistry; format: functional, organism-based
# [5] = Cytotoxicity against mouse primary mesangial cells assessed as reduction in cell viability after 24 hrs by MTT assay; format: cell-based
# How it was run: (§2)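 Cells seeded at 5.0×10^3 per well, exposed to compound for 24 h; MTT (2.5 mg/mL) added for 4 h, formazan dissolved in DMSO, OD read at 570 nm. Triplicate; IC50 from curves of mean OD against concentration.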
# [6] = test system: A-375; assay: Cytotoxicity against human A375 cells assessed as reduction in cell viability after 24 hrs by MTT assay; format: functional, cell-based; details: A-375, 24 h; how it was run: as §2
# [7] = test system: SiHa; assay: Cytotoxicity against human SiHa cells assessed as reduction in cell viability after 24 hrs by MTT assay; format: functional, cell-based; how it was run: as §2
# [8] = Binding affinity to 1 uM hybrid telomeric htg22 G-quadruplex DNA (unknown origin) at 1 uM after 1 min by fluorescence spectroscopic analysis; format: ADME
# How it was run: (§3)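 Fluorescence emission spectra of 1 µM compound mixed with 1 µM pre-annealed oligonucleotide (G-quadruplexes folded in 100 mM KCl by heating to 95 °C for 5 min, slow cooling), in Tris-HCl buffer.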
# [9] = Binding affinity to 1 uM c-MYC promoter G-quadruplex pu22 DNA (unknown origin) at 1 uM after 1 min by fluorescence spectroscopic analysis; how it was run: as §3
# [10] = Binding affinity to 1 uM G-triplex DNA (unknown origin) at 1 uM after 1 min by fluorescence spectroscopic analysis
# [11] = test system: BJ; assay: Cytotoxicity against human BJ cells assessed as reduction in cell viability after 24 hrs by MTT assay; format: cell-based; how it was run: as §2
# [12] = Binding affinity to 1 uM antiparallel HRAS G-quadruplex DNA (unknown origin) at 1 uM after 1 min by fluorescence spectroscopic analysis; format: ADME; how it was run: as §3
# [13] = test system: HeLa; assay: Cytotoxicity against human HeLa cells assessed as reduction in cell viability after 24 hrs by MTT assay; format: functional, cell-based; how it was run: as §2
# [14] = Binding affinity to 1 uM i-motif DNA (unknown origin) at 1 uM after 1 min by fluorescence spectroscopic analysis
# [15] = test system: Huh-7; assay: Cytotoxicity against human Huh7 cells assessed as reduction in cell viability after 24 hrs by MTT assay; format: functional, cell-based; details: Huh-7, 24 h; how it was run: as §2
Compound,TGI [1],Activity [2],Activity [3],Activity [4],pIC50 [5],pIC50 [6],pIC50 [7],Activity [8],Activity [9],Activity [10],pIC50 [11],Activity [12],pIC50 [13],Activity [14],pIC50 [15]
COc1cccc2c1C(=O)c1c(O)c3c(c(O)c1C2=O)C[C@@](O)(C(=O)CO)C[C@@H]3O[C@H]1C[C@H](N)[C@H](O)[C@H](C)O1 [DOXORUBICIN],Active,Toxic,Toxic,Active,–,–,–,–,–,–,–,–,–,–,–
CCn1c2ccccc2c2cc(-c3nc(-c4ccc(N5CCN(C)CC5)cc4)c(-c4ccc(F)cc4)[nH]3)ccc21,–,–,–,–,4.76,5.13,4.52,Not Active,Active,inactive,4.86,Not Active,4.82,inactive,4.91
CCn1c2ccccc2c2cc(-c3nc(-c4ccc(N5CCN(C)CC5)cc4)c(-c4ccc(N5CCN(C)CC5)cc4)[nH]3)ccc21,–,–,–,–,5.51,5.64,5.64,–,–,–,5.55,–,5.60,–,5.57
CCn1c2ccccc2c2cc(-c3nc(-c4ccc(F)cc4)c(-c4ccc(F)cc4)[nH]3)ccc21,–,–,–,–,< 4.10,< 4.10,< 4.10,–,Active,–,< 4.10,–,< 4.10,–,< 4.10
CCn1c2ccccc2c2cc(-c3nc(-c4ccc(F)cc4)c(-c4ccc(F)cc4)n3-c3ccc(OC)cc3)ccc21,–,–,–,–,< 4.10,< 4.10,< 4.10,Not Active,inactive,–,< 4.10,Not Active,< 4.10,–,< 4.10
